# According to ChEMBL document CHEMBL4351001, “2-Aminoimidazole-based antagonists of the 5-HT6 receptor - A new concept in aminergic GPCR ligand design” (Eur J Med Chem, 2019):
# Legend:
# [1] = biological target: T1, 5-hydroxytryptamine receptor 6 (Homo sapiens, UniProt P50406); experiment: Displacement of [3H]LSD from human 5HT6 receptor expressed in HEK293 cells measured after 1 hr by liquid scintillation counter method; assay type: cell-based
# [2] = biological target: D(2) dopamine receptor (Homo sapiens, UniProt P14416); experiment: Displacement of [3H]-methylspiperone from human D2 long receptor expressed in HEK293 cells measured after 1 hr by liquid scintillation counter method; assay type: cell-based
# Sequence of D(2) dopamine receptor (P14416 whole entry): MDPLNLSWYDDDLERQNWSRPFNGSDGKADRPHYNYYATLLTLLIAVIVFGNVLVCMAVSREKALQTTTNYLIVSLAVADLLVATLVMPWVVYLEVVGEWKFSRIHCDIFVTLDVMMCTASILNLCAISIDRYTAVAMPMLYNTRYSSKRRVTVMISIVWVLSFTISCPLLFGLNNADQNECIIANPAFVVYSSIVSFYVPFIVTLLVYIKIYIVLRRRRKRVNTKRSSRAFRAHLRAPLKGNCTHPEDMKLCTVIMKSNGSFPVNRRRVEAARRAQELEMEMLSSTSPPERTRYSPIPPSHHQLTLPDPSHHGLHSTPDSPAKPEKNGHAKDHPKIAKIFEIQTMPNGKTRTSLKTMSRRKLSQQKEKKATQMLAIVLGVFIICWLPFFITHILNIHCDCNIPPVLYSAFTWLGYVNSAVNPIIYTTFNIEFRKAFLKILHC
# Summary of the method: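 HEK293 membranes stably expressing human D2L receptor, incubated 1 h at 37°C, then filtered and retained radioactivity counted; (+)-butaclamol 1 μM defines nonspecific binding. Tested in triplicate at 7–8 concentrations (10⁻¹¹–10⁻⁴ M); Ki via Cheng-Prusoff, averaged over at least two independent experiments.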
# [3] = biological target: 5-hydroxytryptamine receptor 2A (Homo sapiens, UniProt P28223); experiment: Displacement of [3H]ketanserin from human 5HT2A receptor expressed in CHOK1 cells incubated for 1 hr by liquid scintillation counter method; assay type: cell-based; details: read-out: Ki
# Sequence of 5-hydroxytryptamine receptor 2A (P28223 whole entry): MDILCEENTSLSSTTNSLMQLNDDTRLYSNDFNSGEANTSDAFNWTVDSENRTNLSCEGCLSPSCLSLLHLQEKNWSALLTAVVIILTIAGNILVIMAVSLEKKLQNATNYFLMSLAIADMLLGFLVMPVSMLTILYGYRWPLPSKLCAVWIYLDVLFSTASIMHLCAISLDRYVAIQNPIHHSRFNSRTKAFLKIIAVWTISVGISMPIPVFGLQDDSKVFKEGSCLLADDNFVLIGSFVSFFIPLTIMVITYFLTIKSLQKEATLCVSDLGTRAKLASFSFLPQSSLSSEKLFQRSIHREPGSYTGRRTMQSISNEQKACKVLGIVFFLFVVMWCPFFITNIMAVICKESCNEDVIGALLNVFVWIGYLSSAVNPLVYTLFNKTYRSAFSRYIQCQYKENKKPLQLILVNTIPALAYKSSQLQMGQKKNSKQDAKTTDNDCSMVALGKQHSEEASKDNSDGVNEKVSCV
# [4] = Stability of compound in rat liver microsomes; assay type: ADME, Microsome
# Summary of the method: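 Incubation in triplicate with rat liver microsomes at 37°C with NADP, G6P, G6P dehydrogenase and MgCl2. Verapamil and donepezil served as microsomal activity standards.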
# [5] = biological target: T2, 5-hydroxytryptamine receptor 1A (Homo sapiens, UniProt P08908); experiment: Displacement of [3H]-8-OH-DPAT from human 5HT1A receptor expressed in HEK293 cells incubated for 1 hr by liquid scintillation counter method; assay type: cell-based
# T2 sequence (P08908 whole entry): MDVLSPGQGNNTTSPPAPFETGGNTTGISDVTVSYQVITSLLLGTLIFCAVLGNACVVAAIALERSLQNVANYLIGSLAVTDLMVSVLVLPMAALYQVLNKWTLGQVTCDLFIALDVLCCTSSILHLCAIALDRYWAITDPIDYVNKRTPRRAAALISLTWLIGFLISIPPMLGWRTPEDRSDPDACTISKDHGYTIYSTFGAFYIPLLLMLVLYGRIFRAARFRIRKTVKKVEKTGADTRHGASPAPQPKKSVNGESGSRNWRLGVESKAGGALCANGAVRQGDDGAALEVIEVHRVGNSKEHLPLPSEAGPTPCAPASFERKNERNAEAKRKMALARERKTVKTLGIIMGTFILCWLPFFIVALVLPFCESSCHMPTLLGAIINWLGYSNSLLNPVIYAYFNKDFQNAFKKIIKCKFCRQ
# Summary of the method: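 HEK293 cells stably expressing human 5-HT1AR; membranes in 50 mM Tris–HCl, 0.1 mM EDTA, 4 mM MgCl2, 10 μM pargyline, 0.1% ascorbate; incubated 1 h at room temperature, then filtered. Nonspecific binding defined with 10 μM 5-HT.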
# [6] = Solubility of compound in water; assay type: physicochemical
# [7] = biological target: 5-hydroxytryptamine receptor 7 (Homo sapiens, UniProt P34969); experiment: Displacement of [3H]-5-CT from human 5HT7 receptor expressed in HEK293 cells measured after 1 hr by liquid scintillation counter method; assay type: cell-based
# Sequence of 5-hydroxytryptamine receptor 7 (P34969 whole entry): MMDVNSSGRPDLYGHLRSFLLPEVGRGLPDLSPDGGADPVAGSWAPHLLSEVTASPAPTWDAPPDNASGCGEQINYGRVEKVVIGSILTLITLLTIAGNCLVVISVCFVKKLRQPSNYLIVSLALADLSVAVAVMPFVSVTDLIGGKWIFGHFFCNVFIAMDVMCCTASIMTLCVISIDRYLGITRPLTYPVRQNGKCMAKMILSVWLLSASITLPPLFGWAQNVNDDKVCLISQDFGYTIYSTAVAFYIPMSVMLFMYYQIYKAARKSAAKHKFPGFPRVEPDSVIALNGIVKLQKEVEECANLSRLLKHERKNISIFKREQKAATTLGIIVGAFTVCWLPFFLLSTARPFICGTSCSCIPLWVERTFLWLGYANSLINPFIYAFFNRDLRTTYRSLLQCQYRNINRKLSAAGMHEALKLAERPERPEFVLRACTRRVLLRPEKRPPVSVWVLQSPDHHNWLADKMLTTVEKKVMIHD
# [8] = in vitro; details: rat
# [9] = in vitro; details: rat; remark: listed apart in the source
# [10] = biological target: T3, Muscarinic acetylcholine receptor M1 (Homo sapiens) (UniProt P11229); experiment: Displacement of [3H] pirenzepine from human recombinant muscarinic M1 receptor at 10^-6 M measured after 60 mins by scintillation counter method relative to control
# T3 sequence (whole entry): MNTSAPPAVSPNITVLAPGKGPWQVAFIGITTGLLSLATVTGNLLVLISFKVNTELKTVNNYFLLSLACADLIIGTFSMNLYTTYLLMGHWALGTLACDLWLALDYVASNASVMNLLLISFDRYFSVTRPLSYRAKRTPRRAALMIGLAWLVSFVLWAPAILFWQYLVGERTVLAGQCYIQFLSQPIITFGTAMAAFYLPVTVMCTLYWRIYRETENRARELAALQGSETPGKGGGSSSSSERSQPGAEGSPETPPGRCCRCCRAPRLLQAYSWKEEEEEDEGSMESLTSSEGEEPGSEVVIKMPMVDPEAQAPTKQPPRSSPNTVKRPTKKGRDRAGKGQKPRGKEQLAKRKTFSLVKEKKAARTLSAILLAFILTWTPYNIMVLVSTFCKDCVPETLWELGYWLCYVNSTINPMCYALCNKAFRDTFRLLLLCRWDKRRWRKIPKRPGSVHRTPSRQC
# [11] = biological target: T4, Alpha-1A adrenergic receptor (Rattus norvegicus) (UniProt P43140); experiment: Displacement of [3H] prazosin from rat alpha 1A adrenergic receptor at 10^-6 M measured after 60 mins by scintillation counter method relative to control
# T4 sequence (whole entry): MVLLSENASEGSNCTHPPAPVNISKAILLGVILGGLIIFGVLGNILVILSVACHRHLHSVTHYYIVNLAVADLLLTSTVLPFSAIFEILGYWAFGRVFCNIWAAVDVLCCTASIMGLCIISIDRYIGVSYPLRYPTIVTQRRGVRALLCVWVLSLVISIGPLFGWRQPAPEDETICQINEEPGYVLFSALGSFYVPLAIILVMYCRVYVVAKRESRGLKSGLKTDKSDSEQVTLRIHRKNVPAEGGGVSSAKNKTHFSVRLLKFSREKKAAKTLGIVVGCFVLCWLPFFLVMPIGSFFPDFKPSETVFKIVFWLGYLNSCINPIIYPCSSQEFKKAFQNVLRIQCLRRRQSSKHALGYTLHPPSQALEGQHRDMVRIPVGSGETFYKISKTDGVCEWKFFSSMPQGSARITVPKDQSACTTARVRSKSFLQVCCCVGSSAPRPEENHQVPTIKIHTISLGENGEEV
# [12] = biological target: Histamine H1 receptor (Homo sapiens) (UniProt P35367); experiment: Displacement of [3H] pyrilamine from human recombinant H1 histamine receptor at 10^-6 M measured after 60 mins by scintillation counting method relative to control
# Sequence of Histamine H1 receptor (Homo sapiens) (P35367 whole entry): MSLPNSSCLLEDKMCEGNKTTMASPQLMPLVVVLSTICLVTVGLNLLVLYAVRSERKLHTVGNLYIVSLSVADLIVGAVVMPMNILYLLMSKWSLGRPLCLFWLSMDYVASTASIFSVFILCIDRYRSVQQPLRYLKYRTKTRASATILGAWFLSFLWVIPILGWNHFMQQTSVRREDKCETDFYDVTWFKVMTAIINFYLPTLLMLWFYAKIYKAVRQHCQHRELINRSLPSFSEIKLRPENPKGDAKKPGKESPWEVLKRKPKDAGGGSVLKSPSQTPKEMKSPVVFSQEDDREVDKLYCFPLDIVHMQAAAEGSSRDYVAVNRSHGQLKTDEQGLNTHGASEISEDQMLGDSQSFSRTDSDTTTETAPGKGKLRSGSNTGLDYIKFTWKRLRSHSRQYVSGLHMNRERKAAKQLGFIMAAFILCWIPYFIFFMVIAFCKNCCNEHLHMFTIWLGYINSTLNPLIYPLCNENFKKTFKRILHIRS
# [13] = biological target: T5, 5-hydroxytryptamine receptor 2C (Homo sapiens) (UniProt P28335); experiment: Displacement of [3H]mesulergine from human recombinant 5HT2C serotonin receptor at 10^-6M incubated for 120 mins by scintillation counter method relative to control
# T5 sequence (whole entry): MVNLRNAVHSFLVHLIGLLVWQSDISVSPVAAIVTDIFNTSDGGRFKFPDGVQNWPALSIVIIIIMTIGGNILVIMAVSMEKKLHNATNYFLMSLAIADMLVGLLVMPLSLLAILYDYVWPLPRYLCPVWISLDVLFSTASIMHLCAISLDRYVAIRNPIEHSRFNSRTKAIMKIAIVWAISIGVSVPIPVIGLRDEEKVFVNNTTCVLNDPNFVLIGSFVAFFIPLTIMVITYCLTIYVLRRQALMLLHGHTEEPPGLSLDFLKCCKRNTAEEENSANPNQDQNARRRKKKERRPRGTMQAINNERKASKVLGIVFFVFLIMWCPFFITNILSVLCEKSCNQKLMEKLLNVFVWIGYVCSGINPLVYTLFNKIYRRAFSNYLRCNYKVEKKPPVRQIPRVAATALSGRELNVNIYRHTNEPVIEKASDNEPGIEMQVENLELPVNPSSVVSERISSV
# [14] = biological target: T1, 5-hydroxytryptamine receptor 6; experiment: Antagonist activity at human 5HT6 receptor expressed in HEK293 cells assessed as inhibition of 5-CT induced cAMP production measured after 30 mins by TR-FRET assay; assay type: functional, cell-based
# [15] = biological target: 5-hydroxytryptamine receptor 2B (Homo sapiens) (UniProt P41595); experiment: Antagonist activity at human recombinant 5HT2B receptor expressed in CHOK1 cells at 10^-6 M measured after 30 mins by HTRF assay relative to control; assay type: cell-based; design: scale not given: the % may be the effect or the level left
# Sequence of 5-hydroxytryptamine receptor 2B (Homo sapiens) (P41595 whole entry): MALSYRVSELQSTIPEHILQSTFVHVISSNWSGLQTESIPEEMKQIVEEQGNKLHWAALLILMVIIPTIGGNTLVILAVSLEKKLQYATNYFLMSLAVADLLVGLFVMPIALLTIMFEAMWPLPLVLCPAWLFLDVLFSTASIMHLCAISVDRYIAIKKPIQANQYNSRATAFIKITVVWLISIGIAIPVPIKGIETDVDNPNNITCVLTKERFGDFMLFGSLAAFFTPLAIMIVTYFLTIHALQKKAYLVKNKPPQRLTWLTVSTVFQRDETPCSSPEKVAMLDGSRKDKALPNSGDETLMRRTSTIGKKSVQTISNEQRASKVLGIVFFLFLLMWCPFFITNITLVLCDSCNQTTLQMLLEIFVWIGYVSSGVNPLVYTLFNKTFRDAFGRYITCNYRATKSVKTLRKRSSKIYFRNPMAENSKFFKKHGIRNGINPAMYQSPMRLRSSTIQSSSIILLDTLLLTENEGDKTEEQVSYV
# T1 sequence (P50406 whole entry): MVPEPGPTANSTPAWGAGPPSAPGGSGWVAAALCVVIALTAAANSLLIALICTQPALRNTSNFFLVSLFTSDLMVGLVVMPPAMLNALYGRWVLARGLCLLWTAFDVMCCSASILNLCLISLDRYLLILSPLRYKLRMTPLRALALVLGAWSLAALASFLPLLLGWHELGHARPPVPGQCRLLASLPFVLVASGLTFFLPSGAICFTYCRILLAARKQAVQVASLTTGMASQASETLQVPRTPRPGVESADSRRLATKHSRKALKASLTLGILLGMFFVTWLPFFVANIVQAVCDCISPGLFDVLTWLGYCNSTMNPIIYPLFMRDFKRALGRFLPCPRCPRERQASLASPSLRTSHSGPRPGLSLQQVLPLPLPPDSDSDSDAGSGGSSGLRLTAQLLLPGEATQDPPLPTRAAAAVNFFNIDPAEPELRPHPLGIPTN
SMILES,Ki [1] [nM],Ki [2] [nM],Ki [3] [nM],Ki ([5]; read-out: Ki) [nM],solubility ([6]; buffer),further results
COc1ccc2c(c1)c(-c1[nH]c(NC(=O)Cc3ccccc3)nc1C)cn2S(=O)(=O)c1ccccc1,3,> 10000,> 10000,,Insoluble,Ki ([7]; read-out: Ki): > 10000 nM
CC(=O)Nc1nc(C)c(-c2cn(S(=O)(=O)c3ccccc3)c3ccccc23)[nH]1 [listing 1 of 2 here],25,> 10000,> 10000,> 10000,Insoluble,Stability [4]: Stable; Ki ([7]; read-out: Ki): > 10000 nM; microsomal CLint ([8]; microsomes): 7.3 µL/min/mg; half-life ([9]; microsomes): 190 min
CC(=O)Nc1nc(C)c(-c2ccc3ccn(S(=O)(=O)c4ccccc4)c3c2)[nH]1,,,> 10000,,,inhibition [11]: -4.2%; inhibition [12]: -1.9%
CC(=O)N1CCCn2c1nc(C)c2-c1cn(S(=O)(=O)c2ccccc2)c2ccccc12,,,> 10000,> 10000,Insoluble,
CC(=O)N1CCn2c1nc(C)c2-c1cn(S(=O)(=O)c2ccccc2)c2ccccc12,,,> 10000,> 10000,Insoluble,
CCc1nc(NC(C)=O)[nH]c1-c1cn(S(=O)(=O)c2ccccc2)c2ccc(OC)cc12,,,> 10000,> 10000,Insoluble,
COc1ccc2c(c1)c(-c1[nH]c(N)nc1C)cn2S(=O)(=O)c1ccccc1.Cl,,,676,> 10000,Soluble,
Cl.Nc1ncc(-c2cn(S(=O)(=O)c3ccccc3)c3ccccc23)[nH]1,,,891,126,Soluble,
Fc1ccc2c(CCNCc3cccc(OCC(F)(F)C(F)F)c3)c[nH]c2c1 [IDALOPIRDINE],,,,,,microsomal CLint ([8]; microsomes): 99.3 µL/min/mg
CCc1nc(N)[nH]c1-c1cn(S(=O)(=O)c2ccccc2)c2ccc(OC)cc12.Cl,,,661,> 10000,Soluble,
COc1ccc2c(c1)c(-c1[nH]c(NC(C)=O)nc1C)cn2S(=O)(=O)c1cccc(F)c1,,,> 10000,> 10000,Insoluble,
CC(=O)Nc1nc(C)c(-c2cn(S(=O)(=O)c3ccccc3)c3ccccc23)[nH]1 [listing 2 of 2 here],,,,,,inhibition [11]: -1.5%; inhibition [12]: -5.9%; Activity [15]: -1.9%; inhibition [13]: 22.4%; Kb [14]: 1.3 nM
COc1ccc2c(c1)c(-c1[nH]c(N)nc1C)cn2S(=O)(=O)c1cccc(F)c1.Cl,,,1120,> 10000,Soluble,
O=S(=O)(c1ccccc1)c1cnc2c(N3CCNCC3)cccc2c1 [INTEPIRDINE],,,,,,microsomal CLint ([8]; liver microsomes): 6.6 µL/min/mg
CCC(=O)Nc1nc(C)c(-c2cccc3c2ccn3S(=O)(=O)c2ccccc2)[nH]1,,,> 10000,> 10000,Insoluble,
O=S(=O)(c1ccccc1)n1cc(-c2c[n+]3cccnc3[nH]2)c2ccccc21.[Br-],50,,> 10000,> 10000,Soluble,Stability [4]: Unstable; Ki ([7]; read-out: Ki): > 10000 nM; microsomal CLint ([8]; microsomes): 230 µL/min/mg; half-life ([9]; microsomes): 6 min

# Continued, in another order:
Ki [1] [nM],Ki [2] [nM],SMILES,Ki [3] [nM],Ki ([5]; read-out: Ki) [nM],solubility ([6]; buffer),further results
4,708,Cc1nc(N)[nH]c1-c1ccc2ccn(S(=O)(=O)c3ccccc3)c2c1.Cl,1170,> 10000,Soluble,Stability [4]: Unstable; Ki ([7]; read-out: Ki): 776 nM; microsomal CLint ([8]; microsomes): 104 µL/min/mg; half-life ([9]; microsomes): 13 min
21,3980,COc1ccc2c(c1)c(-c1[nH]c(NCC(F)F)nc1C)cn2S(=O)(=O)c1ccccc1,1230,,,"inhibition [10]: -4%; inhibition [11]: 4%; inhibition [12]: 1%; Ki ([5]; hek293): Not Active; solubility ([6]; water, read-out: solubility): 1000 to 10000 µg/mL; Ki ([7]; hek293): Not Active; microsomal CLint ([8]; liver microsomes): 39 µL/min/mg; half-life ([9]; liver microsomes): 36 min; inhibition [13]: 28%; Kb [14]: 13 nM"
157,3800,COc1ccc2c(c1)c(-c1c(C)nc(N)n1CC(F)F)cn2S(=O)(=O)c1ccccc1,3240,,Insoluble,Ki ([5]; hek293): Not Active; Ki ([7]; hek293): Not Active
83,2140,COc1ccc2c(c1)c(-c1[nH]c(NCCc3ccccc3)nc1C)cn2S(=O)(=O)c1ccccc1,1910,,Insoluble,Ki ([5]; hek293): Not Active; Ki ([7]; hek293): Not Active
14,> 10000,CCC(=O)Nc1nc(C)c(-c2cn(S(=O)(=O)c3ccccc3)c3ccc(OC)cc23)[nH]1,,,Insoluble,Stability [4]: Stable; Ki ([7]; read-out: Ki): > 10000 nM; microsomal CLint ([8]; microsomes): 17.1 µL/min/mg; half-life ([9]; microsomes): 81 min
